# Published values from different studies.
# Each line is one published result; the experiments were not run side by side.
Structure (SMILES),target or system,assay,test system,conditions,endpoint,result
Cc1[nH]c(C(=O)Nc2ccc(C(=O)NCC(=O)O)cc2N2CC[C@@H](NC(=O)OC(C)(C)C)C2)c(Cl)c1Cl,Enterococcus faecium,"microbial growth, broth dilution",ATCC35667,,MIC,> 32 µg/mL
Cc1cc(C)c(C#N)c(SC2COc3ccccc3C2=O)n1 (stereo not drawn),Trypanosoma brucei,"parasite growth, resazurin",,,EC50,51.2 µM
Nc1ccc(/C=C/C(=O)N2CCc3c(oc4c(-c5ccc(F)cc5)cc(-c5ccc(C(=O)N6CCOCC6)nn5)cc34)C2)cn1,CFPAC-1,"cell growth or viability, CCK-8",,72 h,IC50,> 20 µM
COc1ccc2c(c1)c(=O)c(C(=O)N/N=C/c1ccc([N+](=O)[O-])s1)cn2Cc1ccccc1,Trypanosoma brucei,"parasite growth, resazurin",,72 h,EC50,0.41 µM
Nc1ccc(/C=C/C(=O)N2CCc3c(oc4c(-c5ccc(F)cc5)cc(-c5ccc(C(=O)N6CCC(F)(F)CC6)nn5)cc34)C2)cn1,CFPAC-1,"cell growth or viability, CCK-8",,72 h,IC50,> 20 µM
Cc1[nH]c(C(=O)Nc2ccc(C(=O)NCC(=O)O)cc2N2CCN(C(=O)OC(C)(C)C)CC2)c(Cl)c1Cl,Enterococcus faecium,"microbial growth, broth dilution",ATCC35667,,MIC,> 32 µg/mL
O=C(O)c1ccc2c(c1)nc(Nc1cccc(Cl)c1)c1ccncc12,SK-MES-1,"cell growth or viability, crystal violet",,48 h,IC50,4.6 µM
CC(C)(C)OC(=O)N1CCN(c2cc(C(=O)NCC(=O)O)ccc2NC(=O)c2cc(Br)c(Br)[nH]2)CC1,Enterococcus faecium,"microbial growth, broth dilution",ATCC35667,,MIC,> 32 µg/mL
Cc1ccc(Cn2cc(C(=O)NN)c(=O)c3cc(Oc4ccccc4)ccc32)cc1,Trypanosoma brucei,parasite growth,RHODESIENSE,,EC50,0.5 µM
Cc1cc(C)c(C#N)c(SCC(=O)c2cccc(N)c2)n1,Trypanosoma brucei,"parasite growth, resazurin",,,EC50,> 64 µM
Cc1[nH]c(C(=O)Nc2ccc(C(=O)NCC(=O)O)cc2N2CCNCC2)c(Cl)c1Cl.Cl,Enterococcus faecium,"microbial growth, broth dilution",ATCC35667,,MIC,> 32 µg/mL
Cc1cc(C)c(C#N)c(SCC(=O)Nc2ccccc2)n1,Trypanosoma brucei,"parasite growth, resazurin",,,EC50,> 64 µM
C=CC(=O)NC1CCN(c2ncc3ncnc(Nc4ccc(Oc5ccc6c(c5)ncn6C)c(C)c4)c3n2)CC1,HCC95,cell growth or viability,,,EC50,2.07 µM
Cc1cc(C)c(C#N)c(SCC(=O)c2ccccn2)n1,Trypanosoma brucei,"parasite growth, resazurin",,,EC50,> 64 µM
Cc1[nH]c(C(=O)Nc2ccc(C(=O)NCC(=O)O)cc2N2CC[C@@H](N)C2)c(Cl)c1Cl.Cl,Enterococcus faecium,"microbial growth, broth dilution",ATCC35667,,MIC,> 32 µg/mL
